Results as given in ChEMBL document CHEMBL1157673, “Synthesis and in vitro evaluation of fluorinated diphenyloxide derivatives and sulfur analogs as serotonin transporter ligands” (Bioorg Med Chem, 2010).

Tests used:
[1] = molecular target: Sodium-dependent serotonin transporter (Homo sapiens, UniProt P31645); assay: Displacement of [3H]citalopram from human cloned SERT expressed in HEK293 cells; format: cell-based
Summary of the method: (§1)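 Each compound was first tested at 100 nM against tritiated radioligand binding. A Ki was determined only where that concentration inhibited at least 50% of specific binding (IC50 <100 nM).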

[2] = molecular target: Sodium-dependent noradrenaline transporter (Homo sapiens, UniProt P23975); assay: Displacement of [3H]nisoxetine from human cloned NET expressed in HEK293 cells; format: cell-based; summary of the method: as §1
Sodium-dependent noradrenaline transporter, sequence (P23975 whole entry): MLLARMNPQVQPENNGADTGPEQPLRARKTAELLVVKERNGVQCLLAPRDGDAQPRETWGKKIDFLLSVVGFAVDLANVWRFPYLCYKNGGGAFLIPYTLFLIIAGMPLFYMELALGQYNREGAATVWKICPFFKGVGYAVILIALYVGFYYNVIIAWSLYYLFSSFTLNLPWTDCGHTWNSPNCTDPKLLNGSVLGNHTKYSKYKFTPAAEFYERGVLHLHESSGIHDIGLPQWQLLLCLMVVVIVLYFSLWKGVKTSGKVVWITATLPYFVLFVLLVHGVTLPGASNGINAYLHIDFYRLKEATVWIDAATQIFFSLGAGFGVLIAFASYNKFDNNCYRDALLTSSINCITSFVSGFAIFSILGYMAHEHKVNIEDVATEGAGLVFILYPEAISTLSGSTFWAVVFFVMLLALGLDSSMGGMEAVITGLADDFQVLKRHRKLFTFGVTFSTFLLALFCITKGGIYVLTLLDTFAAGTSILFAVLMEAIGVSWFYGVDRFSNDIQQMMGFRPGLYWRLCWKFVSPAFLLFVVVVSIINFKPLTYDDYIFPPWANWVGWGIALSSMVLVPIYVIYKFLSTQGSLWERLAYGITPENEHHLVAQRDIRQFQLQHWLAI

[3] = molecular target: T1, Sodium-dependent dopamine transporter (Homo sapiens, UniProt Q01959); assay: Displacement of [3H]WIN-35428 from human cloned DAT expressed in HEK293 cells; format: cell-based; details: in the assay text read “[3H]GBR12935” for “[3H]WIN-35428”; summary of the method: as §1
T1 sequence (Q01959 whole entry): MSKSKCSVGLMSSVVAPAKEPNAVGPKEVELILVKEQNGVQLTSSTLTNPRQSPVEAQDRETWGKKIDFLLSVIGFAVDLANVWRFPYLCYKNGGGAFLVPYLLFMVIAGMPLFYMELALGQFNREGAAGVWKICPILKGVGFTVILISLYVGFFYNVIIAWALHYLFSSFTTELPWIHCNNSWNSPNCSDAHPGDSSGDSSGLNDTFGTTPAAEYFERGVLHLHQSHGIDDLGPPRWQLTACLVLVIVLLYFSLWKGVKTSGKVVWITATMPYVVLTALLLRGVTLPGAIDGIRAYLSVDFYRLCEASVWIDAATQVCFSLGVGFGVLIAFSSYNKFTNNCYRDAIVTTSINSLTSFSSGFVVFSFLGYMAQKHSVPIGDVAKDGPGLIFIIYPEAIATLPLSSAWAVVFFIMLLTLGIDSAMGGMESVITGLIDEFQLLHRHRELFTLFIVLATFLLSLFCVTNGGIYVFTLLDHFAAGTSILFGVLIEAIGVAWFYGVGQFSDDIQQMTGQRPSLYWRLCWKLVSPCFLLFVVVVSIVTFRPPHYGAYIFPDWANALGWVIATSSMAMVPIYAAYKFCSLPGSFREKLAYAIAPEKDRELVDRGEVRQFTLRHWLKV

[4] = molecular target: T1, Sodium-dependent dopamine transporter; assay: Displacement of [3H]GBR12935 from human cloned DAT expressed in HEK293 cells

Sodium-dependent serotonin transporter, sequence (P31645 whole entry): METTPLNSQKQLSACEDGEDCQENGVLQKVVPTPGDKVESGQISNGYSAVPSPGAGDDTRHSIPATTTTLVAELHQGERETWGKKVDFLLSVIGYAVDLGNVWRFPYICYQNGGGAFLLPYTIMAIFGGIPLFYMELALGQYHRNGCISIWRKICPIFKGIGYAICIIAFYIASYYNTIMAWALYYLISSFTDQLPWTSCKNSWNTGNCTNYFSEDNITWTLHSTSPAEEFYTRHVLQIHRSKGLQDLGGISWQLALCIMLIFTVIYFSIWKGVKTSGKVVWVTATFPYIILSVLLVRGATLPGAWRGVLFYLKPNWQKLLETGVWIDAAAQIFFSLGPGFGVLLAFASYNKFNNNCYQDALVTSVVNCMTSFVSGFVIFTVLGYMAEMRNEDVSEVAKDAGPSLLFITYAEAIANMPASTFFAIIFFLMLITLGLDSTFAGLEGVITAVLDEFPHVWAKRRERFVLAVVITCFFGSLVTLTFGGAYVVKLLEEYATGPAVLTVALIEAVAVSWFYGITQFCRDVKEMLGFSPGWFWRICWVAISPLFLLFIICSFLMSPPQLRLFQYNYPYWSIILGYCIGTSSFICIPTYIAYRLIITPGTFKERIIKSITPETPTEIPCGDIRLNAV

| Structure (SMILES) | Ki [1] | Ki [2] | Ki [3] | Ki [4] |
| --- | --- | --- | --- | --- |
| Cc1ccc(Sc2cc(F)ccc2CN(C)C)c(N)c1 | 13 nM | 1200 nM | 1220 nM | – |
| Cc1ccc(Oc2cc(OCCF)ccc2CN(C)C)c(N)c1 | 519 nM | 8850 nM | 726 nM | – |
| Cc1ccc(Oc2ccc(OCCF)cc2CN(C)C)c(N)c1 | 401 nM | 667 nM | 4190 nM | – |
| Cc1ccc(Oc2cc(OCCCF)ccc2CN(C)C)c(N)c1 | 445 nM | > 500 nM | > 1000 nM | – |

These reach a lower Ki [1]. Values come first.

| Ki [1] | Ki [2] | Ki [3] | Ki [4] | Structure (SMILES) |
| --- | --- | --- | --- | --- |
| 12 nM | 406 nM | – | 3600 nM | Cc1ccc(Oc2ccc(OCCCCF)cc2CN(C)C)c(N)c1 |
| 8 nM | 1240 nM | – | 503 nM | Cc1ccc(Oc2ccc(F)cc2CN(C)C)c(N)c1 |
| 7 nM | 503 nM | 960 nM | – | Cc1ccc(Oc2cc(F)ccc2CN(C)C)c(N)c1 |
| 7 nM | 632 nM | 6980 nM | – | Cc1ccc(Oc2ccc(OCCCF)cc2CN(C)C)c(N)c1 |
| 0.171 nM | – | – | – | CN(C)Cc1ccccc1Oc1ccc(I)cc1N |
